Measurements from different studies.
Lines come from different studies, so protocols differ.
LRRK2 G2019S: Leucine-rich repeat serine/threonine-protein kinase 2 (LRRK2, Homo sapiens, UniProt Q5S007, G2019S)
LRRK2: Leucine-rich repeat serine/threonine-protein kinase 2 (LRRK2, Homo sapiens, UniProt Q5S007)

Structure (SMILES)	target	effect on	technique	concentration	remaining binding
O=C(NCCCN1CCOCC1)c1ccc(Nc2ncc(Cl)c(-c3ccc(Cl)s3)n2)cc1	LRRK2 G2019S	binding	competition with immobilised ligand	1 µM	10%
Cc1cc(-n2nc(Cc3cc(F)cc(C(F)(F)F)c3)nc2C)ccc1C(N)=O	LRRK2 G2019S	cell-free assay	competition with immobilised ligand	1 µM	100%
c1cncc(-c2cccc(Nc3nccc(NC4CCCCC4)n3)c2)c1	LRRK2	binding	competition with immobilised ligand	10 µM	49%
CN(c1nccc(-c2cnn3ncccc23)n1)C1CC1	LRRK2	binding		1 µM	100%
CCN1CCN(Cc2ccc(C(=O)Nc3ccc(C)c(Oc4ccc5c(c4)CC(=O)N5)c3)cc2C(F)(F)F)CC1	LRRK2 G2019S	binding	competition with immobilised ligand	1 µM	100%
CC1CCCN1c1nccc(-c2cnn3ncccc23)n1 (centres unmarked)	LRRK2 G2019S	binding		1 µM	100%
COc1cnc(Nc2cccc(S(N)(=O)=O)c2)nc1N1CCN(c2ccccc2)C(=O)C1	LRRK2	binding	competition with immobilised ligand	1 µM	95%
CS(=O)(=O)N1CCCC(NC(=O)[C@H](CCC2CCCCC2)NC(=O)c2ccc(CNC(=O)c3cnc4ccccn34)cc2)C1 (some centres unmarked)	LRRK2 G2019S	cell-free assay	competition with immobilised ligand	0.1 µM	100%
CN(C)c1nccc(-c2cnc3ncccn23)n1	LRRK2 G2019S	binding		1 µM	71%
Cc1cnc(Nc2ccc(C(=O)N3CCC(N4CCCC4)CC3)cc2)nc1-c1cc2ccccc2s1	LRRK2 G2019S	binding	competition with immobilised ligand	1 µM	2.8%
C=CC(=O)N1CCC(C(=O)NCC(=O)N2CCN(c3nc(-c4cnc(N)nc4C(F)F)nc(N4CCOCC4)n3)CC2)CC1	LRRK2	binding	competition with immobilised ligand	1 µM	63%
CNCc1ccccc1-c1csc([C@@H](C)Nc2nc(C)nc3cc(OC)c(OC)cc23)c1	LRRK2 G2019S	cell-free assay	competition with immobilised ligand	1 µM	72%
FC(F)(F)Oc1cccc(-c2cnc3ccc(-c4ccncc4)nn23)c1	LRRK2	cell-free assay	competition with immobilised ligand	5 µM	52%
C[C@H]1CCN(c2nccc(-c3cnn4ncccc34)n2)C1	LRRK2	binding		1 µM	67%
Cc1nc(C2CCN(C(=O)c3ccc(OC(F)(F)F)cc3N)CC2)c2ncc(N3CCN(C)CC3)cc2n1	LRRK2 G2019S	cell-free assay	competition with immobilised ligand	1 µM	100%
O=C(NCC1CCOCC1)c1n[nH]cc1NC(=O)c1c(F)cccc1F	LRRK2	binding	competition with immobilised ligand	1 µM	76%
COc1ncc2cc3ccccc3nc2c1C#N	LRRK2	cell-free assay	competition with immobilised ligand	5 µM	100%
O=C(O)[C@@H]1[C@@H](Cn2nnc3ccccc3c2=O)CC[C@H]1C(=O)c1ccc(OCCC2CCOCC2)cc1	LRRK2	cell-free assay	competition with immobilised ligand	1 µM	100%

Structure (SMILES)	target	effect on	technique	concentration	remaining binding
Nc1ncc2c(n1)-c1c([nH]c3ccc(C#CC4CC4)cc13)CCCC2	LRRK2 G2019S	binding	competition with immobilised ligand	1 µM	83%
O=C(c1ccc(Nc2ncc(Cl)c(-c3ccc(Cl)s3)n2)cc1)N1CCC(N2CCCC2)CC1	LRRK2 G2019S	binding	competition with immobilised ligand	1 µM	1.1%
CN(C)c1nccc(-c2cnn3ncccc23)n1	LRRK2	binding		1 µM	90%
O=C(NCCCN1CCOCC1)c1ccc(Nc2nccc(-c3cc4ccccc4s3)n2)cc1	LRRK2	binding	competition with immobilised ligand	1 µM	63%
C[C@@H](c1ccc(-n2cnc3c(N)ncnc32)cc1)N1CCc2nn(C)c(Cc3ccccc3)c2C1=O	LRRK2	binding	competition with immobilised ligand	0.1 µM	93%
c1cnn2ncc(-c3ccnc(N4CCC45COC5)n3)c2c1	LRRK2	binding		1 µM	35%
O=C(c1ccc(Nc2nccc(-c3cc4ccccc4s3)n2)cc1)N1CCC(N2CCCC2)CC1	LRRK2 G2019S	binding	competition with immobilised ligand	1 µM	16%
CNC(=O)[C@@H]1CC[C@@H](n2c(-c3ccc4cnccc4c3)nc3ccc(C(=O)NCc4cccc(C(N)=O)c4)cc32)C1	LRRK2 G2019S	binding	competition with immobilised ligand	1 µM	100%
CCS(=O)(=O)c1cc2cc(C[C@](O)(CC(C)(C)c3ccc(F)cc3C(N)=O)C(F)(F)F)[nH]c2cn1	LRRK2	cell-free assay	competition with immobilised ligand	1 µM	100%
CN1CCN(c2ccc(Nc3nccc(-c4ccccc4)n3)cc2C(F)(F)F)CC1	LRRK2 G2019S	binding		10 µM	100%
CN(CCCC(F)(F)F)c1nccc(-c2cnn3ncccc23)n1	LRRK2 G2019S	binding		1 µM	100%
O=C(c1ccc(Nc2ncc(Cl)c(-c3cc4ccccc4s3)n2)cc1)N1CCC(N2CCCC2)CC1	LRRK2 G2019S	binding	competition with immobilised ligand	1 µM	5.9%
C[C@@H]1CN(c2cc(-c3nn(C)c4ccc(OC5(C)CC5)cc34)ncn2)C[C@H](C)O1	LRRK2	binding	competition with immobilised ligand	1 µM	22%
O=C(Nc1c[nH]nc1C(=O)NC1CCNCC1)c1cc(F)cc(F)c1	LRRK2 G2019S	binding	competition with immobilised ligand	1 µM	93%
O=C(N[C@H]1CCCCC/C=C\C2C[C@@]2(C(=O)O)NC(=O)[C@@H]2C[C@@H](Oc3ccncc3)CN2C1=O)OC1CCCC1 (some centres unmarked)	LRRK2 G2019S	binding	competition with immobilised ligand	1 µM	86%
F[C@@H]1CCN(c2nccc(-c3cnn4ncccc34)n2)C1	LRRK2	binding		1 µM	100%
COc1cnc(Nc2cccc(S(N)(=O)=O)c2)nc1N1CCN(c2ccccc2)CC1	LRRK2	binding	competition with immobilised ligand	1 µM	80%
